Source: PubChem
Shown are actives, neighbours in structure and some others; about 3.5% of the full set was active somewhere.
RGS4 block: inhibitors of human RGS4 | B-score at 10 µM | 310,000 tested, 0.45% active | AID 463165 | HEK293 M3R/RGS4 inducible, Fluo-4 calcium flux; hits give high values; triggered by carbachol at its EC20;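 active = B-score, a plate-corrected calcium signal, over three deviations above library mean, with baseline fluorescence within five deviations of library mean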;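 also: RGS4 expression induced by doxycycline in cells with stable M3 receptor; B-score is computed from the integrated fluorescence ratio over baseline after carbachol; higher B-score means a larger calcium signal and so more RGS4 inhibition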
Target sequence (P49798 whole entry, looked up): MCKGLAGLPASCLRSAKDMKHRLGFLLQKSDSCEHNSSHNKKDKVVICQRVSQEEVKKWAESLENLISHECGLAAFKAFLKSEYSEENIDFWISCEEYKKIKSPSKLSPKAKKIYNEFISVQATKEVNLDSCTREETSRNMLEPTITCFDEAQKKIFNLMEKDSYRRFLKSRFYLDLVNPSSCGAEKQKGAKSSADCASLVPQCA
MrgX1 agonist: activates human MrgX1 receptor signaling. MrgX1-HEK293 cells, Fluo-4 calcium fluorescence, agonist mode; hits give high values. B-score at 10 µM. Q96LB2. 310,000 tested, 0.44% active. AID 588627;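 active = calcium response B-score plate-corrected fluorescence ratio at least 3 library SD, with starting fluorescence B-score inside 5 SD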
Target sequence (Q96LB2 whole entry, looked up): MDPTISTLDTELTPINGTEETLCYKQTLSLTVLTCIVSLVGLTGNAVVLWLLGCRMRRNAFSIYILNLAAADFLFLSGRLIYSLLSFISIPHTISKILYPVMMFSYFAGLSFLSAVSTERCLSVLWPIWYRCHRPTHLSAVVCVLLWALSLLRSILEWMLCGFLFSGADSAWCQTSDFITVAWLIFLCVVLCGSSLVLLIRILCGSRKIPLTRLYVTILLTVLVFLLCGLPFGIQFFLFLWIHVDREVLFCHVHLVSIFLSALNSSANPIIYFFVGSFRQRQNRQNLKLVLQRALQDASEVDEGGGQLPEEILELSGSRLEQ
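times = overnight plating, then 30 min 37 °C plus 30 min room-temperature dye loading | assay system = stable human MrgX1 HEK293 cell line | input = fifteen thousand cells per well | signal = kinetic calcium dye fluorescence, Fluo-4 NW | dosing = compound delivered in addition one of three | read-out = B-scored fluorescence response ratio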
RGS4 act: potentiators or activators of RGS4; HEK293 M3R/inducible RGS4, carbachol calcium flux Fluo4; hits give low values; B-score at 10 µM; AID 463111; 310,000 tested, 0.92% active;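 active = B-score of the integrated calcium signal more than 4 SD below the library mean, with starting fluorescence not abnormally high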;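 also: negative B-score means reduced calcium response which marks RGS4 activation or potentiation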
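System: HEK293 FlpIn-TREx cells, stable M3R, doxycycline-inducible RGS4. Timing: overnight RGS4 induction, 30 min dye load 37 °C, 20 min compound RT. Also added: carbachol, ECmax concentration. Measured by: Fluo4 fluorescence kinetic imaging of calcium. Evaluation: integrated calcium ratio converted to B score.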
MrgX1 antag: blocks BAM8-22 activation of human MrgX1 receptor. Q96LB2. MRGX1-HEK293 calcium flux, Fluo-4, BAM8-22 antagonism; hits give low values. B-score at 10 µM. 310,000 tested, 1.3% active. AID 588676;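 active = calcium-response B-score plate-corrected more than 3 library SD below zero, starting fluorescence within 5 deviations, no agonist response on first addition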;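 also: peak minus trough fluorescence over baseline after final BAM8-22 challenge near maximal dose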
MrgX1 allo act: allosterically activates human MrgX1 receptor signaling | Q96LB2 | MrgX1-HEK293, Fluo-4 calcium flux, FDSS; hits give high values | B-score at 10 µM | 310,000 tested, 0.63% active;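 active = plate-corrected calcium response at least 3 library SD above typical, normal starting fluorescence, not activating the receptor alone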;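 also: compound read alongside a low EC10 to EC30 dose of BAM8-22 agonist; peak minus trough fluorescence over baseline measured at the second addition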
MrgX1 antag conf: reconfirmed antagonist of human MrgX1 receptor signaling; shares compounds with MrgX1 antag; MrgX1-HEK293, BAM8-22 calcium flux, Fluo-4; hits give low values; remaining BAM8-22 calcium response % of control (hits give low values), % at 10 µM; 2,300 tested, 19% active; AID 602420;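 active = remaining agonist calcium response no higher than 100% minus 3 SD of agonist-only control wells, with starting fluorescence near control levels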;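 also: agonist BAM8-22 given at a near maximal EC90 to ECmax level; peak minus minimum fluorescence divided by baseline after agonist addition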
HEK293 Ca flux: counter-screen for MrgX1 antagonists: effect in parental HEK293 cells. shares compounds with MrgX1 antag. Fluo-4 calcium fluorescence, FDSS. fluorescence ratio F(max-min)/F0 at 10 µM. 4,000 tested, 2% active. AID 624111;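 active = duplicate-averaged calcium fluorescence ratio at least three times the standard deviation of buffer wells, a nonspecific response in parental cells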
HEK293 Ca counter: counter-screen for MrgX1 allosteric activators: effect in parental HEK293 cells. parental HEK293 calcium flux, Fluo-4 fluorescence ratio; hits give high values. AID 624114. shares compounds with MrgX1 antag. 4,000 tested, 0.4% active. fluorescence ratio F(max-min)/F0 at 10 µM;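 active = calcium fluorescence ratio, averaged over duplicates, at least 3 SD of the buffer-well ratio, meaning a nonspecific response in receptor-free cells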;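 also: untransfected parental HEK293 lacking MrgX1 used as counterscreen for MrgX1 allosteric activators; fluorescence change taken during the second addition on a kinetic imager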
HEK293 Ca cntr2: MrgX1 activator counter-screen hit in parental HEK293 cells; 4,000 tested, 8.7% active; fluorescence ratio F(max-min)/F0 at 10 µM; shares compounds with MrgX1 antag; Fluo-4 calcium fluorescence (FDSS); hits give high values; AID 624115;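 active = calcium fluorescence ratio at least three times the spread of buffer wells, meaning a non-specific response in parental cells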
Large screens that a line does not name were inactive (follow-up assays come after a bar, where shown).

COc1ccc(NC(=O)CSc2nnc(Cn3nnc4ccccc43)n2C)cc1	none (no result: RGS4 block, RGS4 act)
COc1ccc2c(c1)[nH]c1c(N3CCSCC3)ncnc12	MrgX1 antag -12 | MrgX1 antag conf 50% | HEK293 Ca flux inactive | HEK293 Ca counter inactive | HEK293 Ca cntr2 inactive
CN1CCN(C(c2ccc(Br)cc2)c2cc(Cl)c3cccnc3c2O)CC1 (stereo not drawn)	MrgX1 antag -5.3 | MrgX1 antag conf inactive | HEK293 Ca flux inactive | HEK293 Ca counter inactive | HEK293 Ca cntr2 inactive
Cc1cc(C)c2nc(SCC(=O)NCCC3=CCCCC3)cc(C)c2c1	none
COc1ccc(S(=O)(=O)n2cccc2)cc1OC	none
COc1ccc(NC(=O)CNS(=O)(=O)c2cccc3nonc23)c(OC)c1	MrgX1 antag -5.7 | MrgX1 antag conf inactive | HEK293 Ca flux inactive | HEK293 Ca counter inactive | HEK293 Ca cntr2 inactive
Cc1ccc(C)c(S(=O)(=O)N2CCCC2CNC(=O)C(=O)NCc2ccccc2C)c1 (stereo not drawn)	none
O=C1c2ccccc2-c2onc3ccc(Oc4ccccc4)c1c23	MrgX1 antag -7.45 | MrgX1 antag conf 74.0% | HEK293 Ca flux inactive | HEK293 Ca counter inactive | HEK293 Ca cntr2 inactive
CCN1CCN(/C=N/c2nc3c(s2)CCCC3)CC1	MrgX1 antag -4.5 | MrgX1 antag conf inactive | HEK293 Ca flux inactive | HEK293 Ca counter inactive | HEK293 Ca cntr2 inactive
Cc1ccc(NC(=O)c2ccc3ncsc3c2)cc1S(=O)(=O)N(C)C	MrgX1 antag -5.4 | MrgX1 antag conf inactive | HEK293 Ca flux inactive | HEK293 Ca counter inactive | HEK293 Ca cntr2 inactive
Cc1ccc(N2CCN(Cc3ccccc3)CC2=O)c(C)c1	none
COc1cccc(OC)c1C(=O)N1CCN(Cc2ccccc2C)CC1	MrgX1 antag -4.62 | MrgX1 antag conf inactive | HEK293 Ca flux inactive | HEK293 Ca counter inactive | HEK293 Ca cntr2 inactive
Cc1nn(-c2ccccc2)c(Cl)c1/C=N/NC(N)=O	none
O=C(NC(NC(=S)Nc1cc(Cl)ccc1Cl)C(Cl)(Cl)Cl)c1ccco1 (stereo not drawn)	MrgX1 antag -5.83 | MrgX1 antag conf 59.6% | HEK293 Ca flux inactive | HEK293 Ca counter inactive | HEK293 Ca cntr2 inactive
CCOC(=O)N1CCN(C(=O)c2ccccc2N(C)S(C)(=O)=O)CC1	MrgX1 antag -7.64 | MrgX1 antag conf inactive | HEK293 Ca flux inactive | HEK293 Ca counter inactive | HEK293 Ca cntr2 inactive
COc1ccc(S(=O)(=O)N2CCCOC2CNC(=O)C(=O)NCc2ccccc2F)cc1C (stereo not drawn)	none
COc1cccc(CN(C(=O)c2ccco2)C2CCS(=O)(=O)C2)c1 (stereo not drawn)	MrgX1 antag -4.76 | MrgX1 antag conf inactive | HEK293 Ca flux inactive | HEK293 Ca counter inactive | HEK293 Ca cntr2 inactive
NN1C(=O)/C(=C2/Sc3ccccc3N2CCCS(=O)(=O)O)SC1=S	none
O=C(CSc1nc(=O)n(CCCN2CCOCC2)c2c1CCC2)Nc1cccc(F)c1	none
C=C(C)COc1ccc(-c2[nH]ncc2-c2ccc(OC)cc2)c(O)c1	none
COc1cc(SC)ccc1C(=O)OCC(=O)NCCC1=CCCCC1	none
COc1ccc2c(c1)OC[C@H]1[C@H]2N2C(=O)c3cc(Br)ccc3NC(=O)[C@@]2(C)[C@H]1c1ccccc1	MrgX1 antag -7.57 (no result: RGS4 block, RGS4 act) | MrgX1 antag conf 78.7% | HEK293 Ca flux inactive | HEK293 Ca counter inactive | HEK293 Ca cntr2 inactive
COc1ccc2nc(C)cc(SCC(=O)N/N=C/c3cccc4ccccc34)c2c1	none
CC(=O)N1CCOc2ccc(S(=O)(=O)NCCc3cccc(C)c3)cc21	none
CCC(C)Sc1nc2c(cnn2-c2ccc(C)cc2)c(=O)[nH]1 (stereo not drawn)	none
COc1ccccc1CCC(=O)Nc1ccc(S(=O)(=O)Nc2nccs2)cc1	none
c1cncc(-c2nnc3n2N=C(c2cccs2)CS3)c1	MrgX1 antag -4.71 | MrgX1 antag conf inactive | HEK293 Ca flux inactive | HEK293 Ca counter inactive | HEK293 Ca cntr2 inactive
COc1ccc(OCC(=O)N/N=C/c2ccc(OC)c(OC)c2C(=O)O)cc1	none
O=C(c1nnsc1S(=O)(=O)c1ccc(Cl)cc1)N1CCOCC1	none (no result: MrgX1 agonist, MrgX1 antag, MrgX1 allo act)
CCCCc1cc(=O)oc2cc(C)cc(OCC(=O)N3C[C@H]4C[C@@H](C3)c3cccc(=O)n3C4)c12	none
Cc1sc(NC(=O)c2ccccc2)c(C(c2ccccn2)N2CCN(CCO)CC2)c1C (stereo not drawn)	MrgX1 antag -4.5 | MrgX1 antag conf inactive | HEK293 Ca flux inactive | HEK293 Ca counter inactive | HEK293 Ca cntr2 inactive
CCc1cc2c(=O)[nH]c(-c3ccncc3)nc2s1	MrgX1 antag -6.57 | MrgX1 antag conf inactive | HEK293 Ca flux inactive | HEK293 Ca counter inactive | HEK293 Ca cntr2 inactive
CCN(C(=O)CSc1ccc2ccccc2c1)C1CCS(=O)(=O)C1 (stereo not drawn)	MrgX1 antag -4.6 | MrgX1 antag conf inactive | HEK293 Ca flux inactive | HEK293 Ca counter inactive | HEK293 Ca cntr2 inactive
Nc1nc(Cl)nc2c1ncn2C1CC(O)C(CO)O1 (stereo not drawn)	MrgX1 antag -5.13 | MrgX1 antag conf inactive | HEK293 Ca flux inactive | HEK293 Ca counter inactive | HEK293 Ca cntr2 inactive
Cc1cc2oc(=O)cc(CN3CCN(Cc4ccc5c(c4)OCO5)CC3)c2cc1C	none
CC(C)N(Cc1ccccc1)C(=O)C1CCN(c2ncnc3c2nc2n3CCCCC2)CC1	MrgX1 antag -4.8 | MrgX1 antag conf inactive | HEK293 Ca flux inactive | HEK293 Ca counter inactive | HEK293 Ca cntr2 57
COc1cccc(NC(=O)CN(C)C(=O)COc2ccc3ccccc3c2)c1	none
CCCN1CCN(c2nc(-c3cccs3)nc3ccccc23)CC1	none
CC(=O)c1sc(NC(=O)CN2C(=O)NC3(CCCC3)C2=O)nc1-c1ccccc1	MrgX1 antag -6.4 | MrgX1 antag conf inactive | HEK293 Ca flux inactive | HEK293 Ca counter inactive | HEK293 Ca cntr2 inactive
COCCN1C(=O)C(=O)/C(=C(/O)c2ccc(S(=O)(=O)N3CCOCC3)cc2)C1c1cccc(OC)c1 (stereo not drawn)	none
Cc1cccc(Nc2nc(NCCCN3CCOCC3)nc(N)c2[N+](=O)[O-])c1	none
Cc1ccc2nc(C(O)C(O)c3nc4ccc(C)cc4[nH]3)[nH]c2c1 (stereo not drawn)	none
CCc1cccc(C)c1NC(=O)COC(=O)c1cc([N+](=O)[O-])ccc1N1CCOCC1	none
